Results collected from several papers.
Protocols differ between the studies behind these lines.
Target: Alpha-1D adrenergic receptor (ADRA1D, Homo sapiens, UniProt P25100)
Tested at: 10 µM
Residues used in one study (P25100 1-572): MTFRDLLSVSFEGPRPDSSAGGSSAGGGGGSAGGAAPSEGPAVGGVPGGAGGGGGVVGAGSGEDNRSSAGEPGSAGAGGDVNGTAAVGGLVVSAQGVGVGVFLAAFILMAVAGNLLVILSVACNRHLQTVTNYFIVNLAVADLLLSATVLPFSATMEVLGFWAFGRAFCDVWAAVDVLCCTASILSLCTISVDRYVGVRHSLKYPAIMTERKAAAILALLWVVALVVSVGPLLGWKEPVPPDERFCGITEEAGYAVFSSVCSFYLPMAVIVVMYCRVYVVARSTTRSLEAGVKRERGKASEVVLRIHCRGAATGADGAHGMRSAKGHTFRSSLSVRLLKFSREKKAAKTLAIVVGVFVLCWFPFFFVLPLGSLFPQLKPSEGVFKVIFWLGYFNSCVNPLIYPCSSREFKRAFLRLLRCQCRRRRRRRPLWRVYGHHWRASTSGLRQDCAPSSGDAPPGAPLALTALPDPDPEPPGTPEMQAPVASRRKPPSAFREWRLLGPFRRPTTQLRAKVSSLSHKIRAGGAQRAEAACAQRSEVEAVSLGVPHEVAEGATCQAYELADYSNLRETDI

CCN(CC)c1ccc(C2Nc3ccc(C(=O)c4ccccc4)cc3NC3=C2C(=O)CC(C)(C)C3)cc1 (centres unmarked)  inhibition (ligand displacement, radioligand): 8%
O=C(c1ccc(F)cc1)N(Cc1ccccc1)C1CCCCC1  inhibition (cell-free assay): 7%
CCN(Cc1ccccc1C(F)(F)F)C(=O)C1CCN(S(=O)(=O)c2ccc3[nH]ncc3c2)CC1  inhibition (ligand displacement, radioligand): 5%
N#Cc1cc(Cn2c(N3CCCC3)nc3ccccc32)ccc1F  inhibition (ligand displacement): -11.1%
CC(=O)C1=C(C)N(c2cccc(C(F)(F)F)c2)C(=O)N[C@H]1c1ccc(C#N)nc1  inhibition (ligand displacement): 7.7%
CCCNc1nc2ccccc2n1Cc1ccc(Cl)cc1  inhibition (ligand displacement): 10.2%
CC(C)(C)OC(=O)N1CCCC1CNC1CCC(c2cc(F)ccc2F)(S(=O)(=O)c2ccc(Cl)cc2)CC1 (centres unmarked)  inhibition (cell-free assay): 22.5%
O=C(Nc1ccc(S(=O)(=O)N2CCC(Cl)CC2)cc1)c1ccc([N+](=O)[O-])o1  inhibition (ligand displacement, radioligand): 8%
